Exocytosis inh – lytic granule exocytosis inhibition. 360,000 tested, 0.66% active. TALL-104 LAMP-1 surface exposure, flow cytometry; cells stimulated with thapsigargin and PMA. inhibition, % at 10 µM;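 active = inhibition above about 55%, limit read from the data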
ABHD5-PLIN5 inh – inhibitors of human ABHD5-perilipin-5 interaction; Split G. princeps luciferase complementation, luminescence, 4 h; 360,000 tested, 0.78% active; Q00G26+Q8WTS1; inhibition, % at 4 µM;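 active = inhibition above the mean inhibition across every tested compound plus 3 SD, cut at about 22% in these data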;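 note: 0% = DMSO only wells and the 100% control is not disclosed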
Target sequence (Q00G26 whole entry, looked up): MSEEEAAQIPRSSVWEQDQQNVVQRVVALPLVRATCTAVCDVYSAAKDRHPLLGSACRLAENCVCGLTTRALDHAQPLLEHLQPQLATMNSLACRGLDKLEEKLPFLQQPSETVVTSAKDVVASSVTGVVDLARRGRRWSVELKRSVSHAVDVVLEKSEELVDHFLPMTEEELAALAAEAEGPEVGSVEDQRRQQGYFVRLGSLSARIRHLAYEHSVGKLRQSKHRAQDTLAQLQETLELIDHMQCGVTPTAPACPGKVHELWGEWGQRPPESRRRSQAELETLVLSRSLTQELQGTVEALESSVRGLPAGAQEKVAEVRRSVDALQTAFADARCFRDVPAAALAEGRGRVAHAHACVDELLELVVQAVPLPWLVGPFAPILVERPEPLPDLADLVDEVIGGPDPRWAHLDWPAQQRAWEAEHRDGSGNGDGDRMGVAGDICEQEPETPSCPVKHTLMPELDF
Target sequence (Q8WTS1 whole entry, looked up): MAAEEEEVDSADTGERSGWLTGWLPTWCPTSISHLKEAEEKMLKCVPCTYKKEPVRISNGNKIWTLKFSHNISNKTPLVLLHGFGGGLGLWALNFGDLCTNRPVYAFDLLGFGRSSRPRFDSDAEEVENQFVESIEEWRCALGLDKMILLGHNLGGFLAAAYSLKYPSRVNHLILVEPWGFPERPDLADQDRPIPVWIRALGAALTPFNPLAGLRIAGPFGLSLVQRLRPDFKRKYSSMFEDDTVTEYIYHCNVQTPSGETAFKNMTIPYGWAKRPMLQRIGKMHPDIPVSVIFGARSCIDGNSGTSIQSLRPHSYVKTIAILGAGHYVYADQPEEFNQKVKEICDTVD
Mdm2 MdmX PPI – human Mdm2/MdmX binding inhibition; inhibition, % at 8 µM; 330,000 tested, 3% active; AID 485346; SaOS-2 split-luciferase Mdm2/MdmX complementation, luminescence; O15151+Q00987;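 active = inhibition of at least 50% at 8 µM in the primary screen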
UPR XBP1 act – adaptive UPR (XBP1) activation | CHO-XBP1 luciferase reporter, IRE1-XBP1 UPR activation, luminescence; percent of tunicamycin response, DMSO as zero | activation, % at 20 µM | 330,000 tested, 0.33% active | AID 463104;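 active = versus positive control, 20 µM dose yields 30% or more activation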;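 note: 100% = tunicamycin at 10 µg/mL and 0% = DMSO only wells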
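Material: CHO-XBP1 cells stably carrying IRE1-XBP1-driven luciferase reporter | Medium: F12 with 10% serum | Compound dosing: 20 µM single concentration, DMSO 1% | Incubation: Overnight seeding at 37 °C, 6 h compound treatment at 37 °C | Detection: Steady-Glo luminescence read | Read-out basis: % activation of reporter signal versus tunicamycin and DMSO controls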
CHOP UPR activ – apoptotic UPR (CHOP) activation; CHO-CHOP luciferase reporter, luminescence; percent of tunicamycin response over DMSO baseline; activation, % at 10 µM; 330,000 tested, 0.34% active; AID 449763;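 active = at 10 µM dose, activation of 40% or more, normalized to positive control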;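 note: 100% = tunicamycin at 10 µg/mL and 0% = DMSO alone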
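Dosing – one dose, 10 µM in 0.5% DMSO · System – CHO-CHOP cells, stable luciferase reporter of PERK-eIF2a-CHOP signalling · Input – 500 cells/well · Control set – tunicamycin 10 µg/mL final as positive, DMSO-only wells as negative · Timing – 6 h compound treatment, 37 °C · Measure – % activation vs tunicamycin · Technique – luminescence read with Steady-Glo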
Exocytosis CP01 – blocks lytic granule exocytosis; AID 651954; shares compounds with Exocytosis inh; inhibition, % at 10 µM; TALL-104 cells, LAMP-1 externalization, flow cytometry; stimulated with PMA plus thapsigargin; 1,500 tested, 11% active; in the data active = inhibition above about 60%;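 note: 0% = stimulated vehicle wells and 100% = unstimulated wells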
* hit, by the source's call; x = no result given. Shown are actives, neighbours in structure and some others; about 4% of the full set was active somewhere.

SMILES	Exocytosis inh	ABHD5-PLIN5 inh	Mdm2 MdmX PPI	UPR XBP1 act	CHOP UPR activ	Exocytosis CP01
Cc1cnc(C(=O)Nc2cccc3cccnc23)cn1	-7.4	-5.4	x	x	x	x
CCOC(=O)C1CCCC12Nc1cccc3cccc(c13)N2 (configuration not stated)	85.7*	-1.8	x	x	x	-14.0
COc1ccc(Cl)c(-c2cc(C(=O)NCc3ccc(C(F)(F)F)cc3)[nH]n2)c1	97.0*	-13.6	x	x	x	64.0*
COc1ccc(-c2cc3c(=O)n(CC(=O)NCc4cccnc4)nc(C)n3n2)cc1	-8.7	3.0	-24.8	-6.6	1.7	x
Cc1ccc2nc(C)c(CN3CCN(c4ccc([N+](=O)[O-])cc4Cl)CC3)n2c1	72.4*	-12.2	23.8	14.7	10.3	-11.9
CC1CCCN(S(=O)(=O)c2ccc(C(=O)Nc3nnc(-c4ccccc4Cl)o3)cc2)C1 (configuration not stated)	1.8	3.8	48.2	4.8	3.1	x
CC(=O)c1c(C)[nH]c(C(=O)Nc2cc(S(=O)(=O)N3CCCCC3)ccc2C)c1C	15.3	-3.3	21.5	-4.5	-1.1	x
COC(=O)c1ccccc1S(=O)(=O)N1CCC(C(=O)OCC(=O)NCC(F)(F)F)CC1	95.5*	3.7	31.5	1.0	0.3	-5.9
Cc1sc2ncnc(N3CCN(Cc4ccccc4)CC3)c2c1-c1ccc(F)cc1	65.4*	-7.4	30.8	3.1	0.8	-11.3
CC(O)CNc1nc2sc3c(c2c(=O)n1CCc1ccccc1)CCCCC3 (configuration not stated)	4.1	-10.4	6.7	2.4	3.8	x
N#Cc1ccccc1S(=O)(=O)N1CCN(S(=O)(=O)c2ccc(Br)c(C(=O)O)c2)CC1	59.2*	-1.9	9.1	-3.7	2.3	-13.9
CCOc1ccc(CN(C(=O)c2oc3ccccc3c2C)C2CCS(=O)(=O)C2)cc1 (configuration not stated)	-3.4	-5.3	13.9	0.3	-0.4	x
C=CCc1ccc(OCC(O)CN2CCC(Cc3ccccc3)CC2)c(OC)c1 (configuration not stated)	56.1*	10.9	27.5	-1.2	-2.0	-9.2
O=C(Cc1ccc(Br)cc1)NC1CCCc2ccccc21 (configuration not stated)	1.5	2.8	-3.4	5.5	1.3	x
O=C(CCN1CCOCC1)c1ccc2c(c1)OCCO2	84.8*	10.9	13.5	-4.0	1.5	-8.3
O=C(C[C@H]1C/C=C\C[C@H](Cc2ccc(F)cc2)C(=O)O[C@@H](c2ccccc2)CNC1=O)N[C@@H](CO)Cc1ccccc1	56.0*	2.7	5.7	-2.0	0.8	-4.0
Cc1cc(Br)c2c(c1)/C(=C/C(=O)c1cccs1)C(=O)N2	-1.2	10.1	21.3	17.3	14.8	x
O=C(Nc1ccc(S(=O)(=O)N2CCCC2)cc1)Nc1ccc(F)cc1F	-1.0	-12.1	33.1	2.7	3.3	x
CC(C)CC1C(=O)N(Cc2cn(CCC3OCCO3)nn2)CCS(=O)(=O)N1Cc1ccc(-c2ccc(F)nc2)cc1 (configuration not stated)	1.7	-4.8	x	x	x	x
Cc1ccccc1N1CCN(C(=O)NCc2cccc(Cl)c2)CC1	85.6*	4.4	17.0	0.3	0.7	-4.5
CCc1ccc(Nc2cc(C)nc3ncnn23)cc1	1.3	11.0	40.7	-1.1	3.0	x
CCCCNC(=O)c1cc2c(=O)n(CC)c3ccccc3c2s1	59.9*	-5.8	33.5	9.2	1.8	-11.1
COCCCNC(=O)c1ccccc1N(Cc1ccccc1)S(=O)(=O)c1ccccc1	68.9*	1.4	22.6	-3.2	1.4	-4.7
CN1CCN(C(=O)OCCOCCOC(=O)N2CCN(C)CC2)CC1	60.2*	-4.3	x	x	x	-4.5
CCc1ccc(NC(=O)Cn2nc(C)n3cccc3c2=O)cc1	-1.3	2.9	1.1	-1.2	-0.8	x
CCOc1ccc(C(=O)N/N=C/c2ccc(-c3ccc(S(=O)(=O)Nc4ncccn4)cc3)o2)cc1	1.3	0.4	0.8	3.5	-1.0	x
CCc1nnc(NC(=O)CSc2nnc(-c3ccccc3OC)n2-c2ccc(C)cc2)s1	-0.9	2.9	3.6	-3.2	1.6	x
COc1ccc(CC(=O)Nc2cccc(C(C)=O)c2)cc1S(=O)(=O)N1CCOCC1	100.4*	9.9	-8.7	-4.7	0.5	-1.7
CCCCCN(C(=O)CSc1n[nH]c(-c2ccc(C)cc2)n1)c1c(N)n(CCCC)c(=O)[nH]c1=O	-1.9	-4.5	3.5	-2.8	1.2	x
